TAAR1 antagonist: antagonists of human TAAR1; Q96RJ0; CHO RD-HGA16 TAAR1, Fluo-8 calcium fluorescence, antagonist; inhibition, % at 3 µM; 1.5% of 360,000 active; AID 624466;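 active = inhibition above a per-plate cutoff, the mean inhibition of test compounds on that plate plus 3 SD, cut at about 49% in these data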
Target sequence (Q96RJ0 whole entry, looked up): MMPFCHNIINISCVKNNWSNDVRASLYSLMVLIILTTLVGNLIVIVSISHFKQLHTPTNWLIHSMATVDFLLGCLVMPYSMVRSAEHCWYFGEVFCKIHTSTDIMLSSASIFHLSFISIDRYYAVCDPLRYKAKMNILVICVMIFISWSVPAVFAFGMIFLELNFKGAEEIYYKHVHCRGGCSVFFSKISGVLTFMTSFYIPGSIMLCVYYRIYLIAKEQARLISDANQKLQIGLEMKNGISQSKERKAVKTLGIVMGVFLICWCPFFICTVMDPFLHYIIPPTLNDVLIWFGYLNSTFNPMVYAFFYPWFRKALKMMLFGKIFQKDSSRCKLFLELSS
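System: RD-HGA16 CHO cells with stable hTAAR1 and Gα16 | Probe or stimulus: EC80 β-phenethylamine stimulus | Dosing: 3 µM, single point | Times: Dye loading 75 min at 37 °C, then 30 min room temperature | Measured by: Fluo-8 calcium-sensitive fluorescence | Read-out basis: % inhibition of agonist calcium response | Replicates: n of 1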
CHO parental Ca: counter-screen: ATP calcium response change in parental CHO cells | inhibition, % at 5.6 µM | parental CHO-K1, ATP-induced calcium, Fluo-8 fluorescence | 0.63% of 330,000 active;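 active = inhibition above that plate's mean sample inhibition plus 3 SD, cut at about 26% in these data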
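Assay system – parental CHO cells · Reagent – ATP stimulus · Detection – intracellular calcium via Fluo-8 no-wash fluorescent dye · Evaluation – percent inhibition of ATP-evoked calcium rise, normalized to controls · Controls – ATP wells versus no-ATP DMSO wells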
OX1R antag-1: blocks the human orexin 1 receptor; OX1R-expressing cells, FRET antagonist read-out; inhibition, % at 6.6 µM; 1.8% of 330,000 active; in the data active = inhibition mostly above about 38%, no sharp cut-off; inactive = mostly below about 40%
OX1R antag-2: antagonists of human orexin 1 receptor; O43613; CHO/OX1R cells, Fluo-8 calcium fluorescence, orexin A; inhibition, % at 5 µM; 0.43% of 330,000 active; AID 434989;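 active = inhibition above its plate's threshold, mean inhibition of all tested compounds on the plate plus 3 SD, cut at about 37% in these data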
TAAR1 ag: agonists of human TAAR1; Q96RJ0; CHO RD-HGA16 TAAR1, Fluo-8 calcium fluorescence; vehicle wells 0%, saturating PEA agonist 100%; activation, % at 3 µM; 0.99% of 360,000 active; AID 624467;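 active = activation above the mean activation of all test compounds in the run plus 3 SD, cut at about 38% in these data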
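System: CHO-derived RD-HGA16 cells with stable Gα16 and human TAAR1 / Times: 17-24 h plating, Fluo-8 75 min 37 °C, 30 min RT / Technique: calcium-sensitive Fluo-8 signal, excitation 470-495, emission 515-575 nm / Measure: % activation relative to PEA EC100 response / Benchmarks: DMSO and PEA EC100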
Numbers stand for hits. Only some compounds are listed: those with a hit (about 3.9% of all), similar ones and a draw of the others.

CCN(C(=O)CSc1nc2ccc(OC)cc2[nH]1)c1c(N)n(Cc2ccccc2)c(=O)[nH]c1=O was read as TAAR1 antagonist inactive, CHO parental Ca inactive, OX1R antag-1 inactive, OX1R antag-2 inactive and TAAR1 ag inactive.
`O=[N+]([O-])c1ccc2cn[nH]c2c1` gave TAAR1 antagonist inactive, CHO parental Ca inactive, OX1R antag-1 49, OX1R antag-2 inactive and TAAR1 ag inactive.
CC(=O)c1cccc(NC(=S)NC(=O)CC(C)(C)C)c1 was read as TAAR1 antagonist inactive, CHO parental Ca inactive, OX1R antag-1 inactive, OX1R antag-2 inactive and TAAR1 ag inactive.
CCCCc1c(-c2ccccc2OC)ncn1Cc1cccc(F)c1F was read as TAAR1 antagonist inactive and TAAR1 ag inactive.
Screening C[C@@H]1CNC(=O)c2c(C(=O)N3CCN(c4ccccc4)CC3)ncn21 returned TAAR1 antagonist inactive and TAAR1 ag inactive.
Screening COC(=O)c1ccc2nc(-c3ccco3)c(Cc3ccsc3)n2c1 returned TAAR1 antagonist inactive and TAAR1 ag inactive.
O=C(Nc1cccc(NC(=O)c2ccccc2Cl)c1)c1ccc([N+](=O)[O-])o1 was read as TAAR1 antagonist 55, CHO parental Ca inactive, OX1R antag-1 inactive, OX1R antag-2 inactive and TAAR1 ag inactive.
Screening Cc1ccc(O)c(C2=Nc3ccccc3N=C(c3ccc([N+](=O)[O-])cc3)C2)c1 returned TAAR1 antagonist inactive, CHO parental Ca inactive, OX1R antag-1 inactive, OX1R antag-2 inactive and TAAR1 ag 41.
Cc1ccc(C)c(N2N=C(C(=O)OCC(=O)N(C)c3ccccc3)CCC2=O)c1 was read as TAAR1 antagonist inactive and TAAR1 ag inactive.
`c1ccc(CN2CCN(c3ncnc4c3[nH]c3ccccc34)CC2)cc1` gave TAAR1 antagonist inactive, CHO parental Ca 46, OX1R antag-1 inactive, OX1R antag-2 inactive and TAAR1 ag inactive.
`CC(C)[C@H](NC(=O)c1ccco1)C(=O)N1CCC[C@H]1C(=O)NCc1ccccc1` gave TAAR1 antagonist inactive and TAAR1 ag inactive.
`COc1ccc(-c2cc(C(F)F)n3ncc(C(=O)N4CCc5ccccc54)c3n2)cc1` gave TAAR1 antagonist inactive, CHO parental Ca inactive, OX1R antag-1 inactive, OX1R antag-2 inactive and TAAR1 ag inactive.
For COc1ccc(OC)c(NC(=O)CS(=O)(=O)Cc2nc(-c3ccccc3C)oc2C)c1 the results were TAAR1 antagonist inactive, CHO parental Ca inactive, OX1R antag-1 72.2, OX1R antag-2 inactive and TAAR1 ag inactive.
For CCN1C[C@@H]2[C@@H]3C(=O)N(C)C(=O)[C@@H]3[C@](C)(C1=O)N2C(=O)c1ccc(Cl)c(Cl)c1 the results were TAAR1 antagonist inactive and TAAR1 ag inactive.
For COc1cc(OC)cc(C(=O)N[C@H](C(=O)Nc2nc3ccc(S(C)(=O)=O)cc3s2)C(C)C)c1 the results were TAAR1 antagonist inactive, CHO parental Ca inactive, OX1R antag-1 inactive, OX1R antag-2 inactive and TAAR1 ag inactive.
For CCOCCCn1c(=NC(C)=O)c(C#N)cc2c(=O)n3ccccc3nc21 the results were TAAR1 antagonist inactive, CHO parental Ca inactive, OX1R antag-1 40.2, OX1R antag-2 inactive and TAAR1 ag inactive.
Cc1c(Cl)cccc1NC(=O)Nc1ccccc1C(N)=O was read as TAAR1 antagonist inactive, CHO parental Ca inactive, OX1R antag-1 inactive, OX1R antag-2 inactive and TAAR1 ag inactive.
For CCOC(=O)C[C@@H]1OC[C@H](CO)N1S(=O)(=O)c1ccc(C)cc1 the results were TAAR1 antagonist inactive and TAAR1 ag inactive.
`Cc1cccc(C)c1OCCOC(=O)c1n[nH]c2ccccc12` gave TAAR1 antagonist inactive, CHO parental Ca inactive, OX1R antag-1 inactive, OX1R antag-2 inactive and TAAR1 ag inactive.
Oc1ccc(C23CCCC2C2(CCCC2)c2ccc(O)cc2O3)c(O)c1 (centres undefined) was read as TAAR1 antagonist 99.0, CHO parental Ca 75.1, OX1R antag-1 inactive, OX1R antag-2 110.2 and TAAR1 ag 70.8.
`O=C(NC1CC1)c1cccc2c1C(=O)c1ccc(N3CCC(Cc4ccccc4)CC3)cc1S2(=O)=O` gave TAAR1 antagonist 78, CHO parental Ca inactive, OX1R antag-1 inactive, OX1R antag-2 inactive and TAAR1 ag 46.
CNc1nc(NCc2ccccc2)c2sccc2n1 was read as TAAR1 antagonist inactive and TAAR1 ag 46.
